# Experimental data from article PMC3712287 (Journal of neuroimmunology, 2010).
# “Also recorded” adds a separate entry of the source. Like-named read-outs stand apart in the source and are kept apart here.
# Columns and labels:
# LAD2 mast cells [1] = experiment: Degranulation assay; format: cell-based, human
# [2] = tested on: FcεRI expression by LAD2 mast cells; experiment: FcεRI surface expression by flow cytometry, LAD2 mast cells; format: cell-based, human; conditions: for Effect of antagonist on SP-mediated downregulation of FcεRI: LAD2, antagonist 0.1 μM 30 min pretreatment
# LAD2 mast cells [3] = conditions: ref Kulka et al., 2008; cited from earlier work
# [4] = tested on: FcεRI α, β and γ subunit mRNA in LAD2 mast cells; experiment: Quantitative real-time PCR of FcεRI α, β and γ subunit mRNA; format: cell-based, human; conditions: LAD2, 1 μg/ml SP, after at least 8 h of incubation, vs untreated control, n=3
# Procedure, shortened: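 LAD2 cells received 1 μg/ml SP or PBS for varying times. Total RNA was column-isolated, and 5 μg was reverse-transcribed with random hexamers. Real-time PCR used 50 ng cDNA per reaction, run in triplicate for 40 cycles. Subunit mRNA was normalized to GAPDH and expressed as percent of PBS-treated cells at each time point. n=3.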
# [5] = tested on: CysLT production by LAD2 mast cells; experiment: ELISA for CysLT production; format: cell-based, human; conditions: for Effect of SP on CysLT production: LAD2, SP 10 μg/ml, anti-IgE 3 h
# [6] = tested on: IgE binding by LAD2 mast cells; experiment: Cell surface IgE binding by flow cytometry; format: cell-based, human; conditions: SP 24 h, sensitized with IgE 1-100 ng/ml 30 min, anti-IgE FITC, n=5
# Procedure, shortened: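 LAD2 human mast cells (StemPro-34 SFM, 10 ng/ml SCF) were incubated 24 h with SP, then sensitized for 30 min with IgE at 1-100 ng/ml. Bound IgE was stained with anti-IgE-FITC (5 μg/ml) for 30 min on ice and read by flow cytometry as MFI.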
# mast cell tryptase = experiment: Tryptase activity assay; format: biochemical, human; conditions: supernatants of SP-activated LAD2, BAPNA substrate, n=3
# Procedure, shortened: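 Washed LAD2 cells were left untreated or activated with SP (1 μg/ml) for 3 h. Cell-free supernatants were exposed to SBTI for 30 min, then mixed with 0.8 mM BAPNA solution in 0.1 M Tris/1 M glycerol, pH 7.8, and incubated 4 h at 37 °C. Nitroaniline was read at 410 nm. Activity was expressed relative to supernatants from SP-stimulated cells without inhibitor. n=3.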
molecule,measurement,setting,value
O=C(O)CN(CCN(CC(=O)O)CC(=O)O)CC(=O)O [EDTA],Effect on SP-induced degranulation,LAD2 mast cells [1],blocked SP-induced degranulation
same,Effect on SP-mediated downregulation of FcεRI,[2],blocked the SP-mediated downregulation of FcεRI
Pertussis toxin,Effect on SP-mediated downregulation of FcεRI,"[2]; Pertussis toxin pretreatment 2 h, then 1 μg/ml SP 24 h, n=3",selectively blocked SP-mediated downregulation of FcεRI
SP(4–11) [SP(4–11) [D-Pro4 D-Trp7.9]],Concentration that blocked the SP-mediated downregulation of FcεRI expression,"[2]; LAD2, 30 min pretreatment, then 1 μg/ml SP 24 h",0.1 µM
same,Effect of antagonist on SP-mediated downregulation of FcεRI,[2]; then 1 μg/ml SP 24 h,blocked SP-mediated downregulation of FcεRI expression
same,Concentration at which SP(4–11) abrogated the SP effect on FcεRI expression,[2]; discussion statement,1 µg/mL
spantide I,Effect on SP-mediated degranulation in mast cells,LAD2 mast cells [3],fails to inhibit SP-mediated degranulation
same,Effect of antagonist on SP-mediated downregulation of FcεRI,[2]; then 1 μg/ml SP 24 h,did not have any effect
substance P [SP],"Effect on expression of FcεRI α, β and γ subunit mRNA",[4],significantly inhibited
same,Effect on mast cell viability,human mast cells,no effect on mast cell viability
same,Lowest SP concentration leading to clear down-regulation of FcεRI,[2]; LAD2 (discussion statement),1 µM
same,Time within which SP reduced IgE receptors,[2]; LAD2 (discussion statement),≤ 30 min
same,Downregulation of FcεRI expression,"[2]; LAD2, 1 μg/ml SP, 24 h",approximately 30%
same,Reduction of FcεRI expression,"[2]; LAD2, 10 μg/ml SP (highest concentration tested), 24 h",~70%
same,Reduction in FcεRI protein expression compared to untreated cells,"[2]; LAD2, 10 μg/ml SP, 2 h",50%
same,IC50 of SP for downregulation of FcεRI surface expression,"[2]; LAD2, in the absence of IgE, SP 24 h, flow cytometry, n=3",5.2 µg/mL
same,Effect of SP on CysLT production,[5]; sensitized with 50 ng/ml IgE,significantly inhibited CysLT production
same,Effect of SP on CysLT production,[5]; sensitized with 100 ng/ml IgE,did not significantly affect CysLT production
same,Effect of SP pretreatment on IgE/anti-IgE-induced CysLT production,"[5]; LAD2, SP 24 h, sensitized with IgE, activated with anti-IgE 3 h, ELISA, n=3",significantly less CysLT
same,Direct activation of CysLT production,"[5]; mast cells, SP alone",does not activate mast cells to produce cysteinyl leukotrienes
same,IgE binding of SP-treated LAD2 vs untreated controls,[6],bound less IgE
vasoactive intestinal peptide [VIP],Effect on mast cell viability,human mast cells,no effect on mast cell viability
"soybean trypsin inhibitor (protein, UniProt P01070 25-205, looked up) Trypsin inhibitor A: DFVLDNEGNPLENGGTYYILSDITAFGGIRAAPTGNERCPLTVVQSRNELDKGIGTIISSPYRIRFIAEGHPLSLKFDSFAVIMLCVGIPTEWSVVEDLPEGPAVKIGENKDAMDGWFRLERVSDDEFNNYKLVFCPQQAEDDKCGDIGISIDHDDGTRRLVVSKNKPLVVQFQKLDKESL",Effect on SP-induced degranulation,"LAD2 mast cells [1]; LAD2, pretreatment before activation with SP, β-hexosaminidase release",did not affect LAD2 cell degranulation
same,Effect on SP-mediated downregulation of FcεRI,"[2]; LAD2, 100 μg/ml SBTI five minutes prior to 1 or 10 μg/ml SP, 24 h",did not affect SP-mediated downregulation of FcεRI
same,Effect on activity of tryptase released by SP activation,mast cell tryptase,able to block the activity of tryptase; also recorded: completely blocked the proteolytic activity of tryptase
